Source: PubChem
GASC1 inh – inhibitors of GASC-1 (KDM4C) histone demethylase, primary screen, biochemical, single concentration HTS; Lysine-specific demethylase 4C (Homo sapiens), Q9H3R0; GST-KDM4C 2-372, H3K9me3 peptide, LANCE TR-FRET; inhibition, % at 12.5 µM; 96,000 tested, 0.15% active;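 active = mean replicate inhibition above about 25%, with at least 55% of replicates also reaching it, limit read from the data, passing the limit was not always enough; inconclusive = only one of those two conditions met; inactive = neither condition met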
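Material: GST-tagged GASC-1 (JMJD2C) catalytic fragment, aa 2-372 / Quantity: enzyme final amount 10 nM / Medium: HEPES buffer, pH 7.5, plus ascorbate / Doses: one test concentration per compound / Incubation: 30 min reaction, 60 min detection, RT / Measured by: LANCE TR-FRET / Read-out: inhibition from TR-FRET ratio decrease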
T cruzi growth-1 – T. cruzi intracellular proliferation inhibitors, primary screen, cell-based, beta-gal Tulahuen parasites, NIH3T3 host, luminescence | T. cruzi beta-gal in NIH3T3, GalScreen luminescence, 90 h | inhibition, % at 8.34 µM | 77,000 tested, 5.9% active | AID 624255, 2012;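 active = mean inhibition above about 93%, with at least 55% of replicates each passing it, limit read from the data, passing the limit was not always enough; inconclusive = only one of those two conditions holds; inactive = neither condition holds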
IDH1 mut inh – inhibitors of IDH1 R132H reductase, primary screen, biochemical, plate reader, single point | diaphorase/resazurin fluorescence, 60 min | 70,000 tested, 0.18% active | AID 624101, 2012 | Isocitrate dehydrogenase [NADP] cytoplasmic (Homo sapiens), O75874 | inhibition, % at 10 µM; in the data active = inhibition above about 34%; inconclusive = no clear call, values can overlap the other calls; inactive = below about 11%;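 note: 0% = DMSO and 100% = no enzyme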
Target sequence (O75874 whole entry R132H): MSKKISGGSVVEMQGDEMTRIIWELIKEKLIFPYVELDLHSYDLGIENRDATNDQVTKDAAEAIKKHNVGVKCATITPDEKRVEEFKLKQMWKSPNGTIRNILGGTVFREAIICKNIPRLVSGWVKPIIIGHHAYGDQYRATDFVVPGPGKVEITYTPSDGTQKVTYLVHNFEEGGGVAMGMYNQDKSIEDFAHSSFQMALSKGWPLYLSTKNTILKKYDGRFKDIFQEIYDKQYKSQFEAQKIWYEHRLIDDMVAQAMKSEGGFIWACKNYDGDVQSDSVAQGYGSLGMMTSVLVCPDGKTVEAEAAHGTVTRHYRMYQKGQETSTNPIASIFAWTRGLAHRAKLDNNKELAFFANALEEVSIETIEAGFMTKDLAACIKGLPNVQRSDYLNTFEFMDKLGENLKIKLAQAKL
T cruzi growth-2 – T. cruzi intracellular proliferation inhibitors, confirmation, cell-based, NIH3T3 host, beta-gal parasite, luminescence, cherry-pick. shares compounds with T cruzi growth-1. T. cruzi beta-gal in NIH3T3, GalScreen luminescence, 90 h. inhibition, % at 8.35 µM. 5,600 tested, 72% active. AID 651739, 2012;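 active = mean replicate inhibition above about 95% and at least 55% of replicates individually reaching it, limit read from the data; inconclusive = only one of the two criteria is met; inactive = neither criterion is met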
T cruzi growth-3 – inhibitors of intracellular T. cruzi replication, confirmation, NIH3T3 host cells, beta-gal parasites, cherry-pick, set 2; AID 651740, 2012; inhibition, % at 2.09 µM; shares compounds with T cruzi growth-1; T. cruzi beta-gal in NIH3T3, GalScreen luminescence, 90 h; 5,600 tested, 21% active;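 active = mean inhibition above about 95%, with at least 55% of replicates also reaching it, limit read from the data; inconclusive = meets just one of the two conditions; inactive = meets neither condition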;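 note: plate controls were neutral control median for no effect and positive control median for full effect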
3T3 cytotox – cytotoxicity in mouse NIH/3T3 fibroblasts, confirmation, cytotoxicity control for T. cruzi proliferation inhibitor project, cell-based, cherry-pick, single point | AID 651742, 2012 | 5,600 tested, 14% active | shares compounds with T cruzi growth-1 | cytotoxicity (signal decrease), % at 8.35 µM | NIH/3T3 viability, CellTiter-Glo ATP luminescence, 90 h;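 active = mean signal decrease across replicates above about 35% based on untreated-well scatter, with enough replicates individually passing, limit read from the data; inconclusive = no rule stated though some were filed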;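 note: 0% = median of neutral control wells and 100% = median of positive control wells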
3T3 cytotox 2 – NIH/3T3 fibroblast cytotoxicity, confirmation, cytotoxicity control, cell-based, cherry-pick, single point, set 2; shares compounds with T cruzi growth-1; NIH/3T3 viability, CellTiter-Glo ATP luminescence, 90 h; inhibition, % at 24.9 µM; 5,600 tested, 56% active;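 active = mean loss of cell viability signal at or above a set limit, and enough replicates individually reaching it; inconclusive = meets only the mean limit or only the replicate share; inactive = meets neither condition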;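 note: 0% = median of neutral control wells and 100% = median of positive control wells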
The depositor's hits bear a star. Many of the other results were omitted from the sample, so hits are more common in it than they were.

`COc1cccc(NC(=O)N(C)C[C@@H]2Oc3ncc(C#Cc4cccnc4)cc3C(=O)N([C@@H](C)CO)C[C@H]2C)c1` gave GASC1 inh -2.5, T cruzi growth-1 80.7 and IDH1 mut inh -3.2.
Screening C[C@@H]1CN([C@@H](C)CO)S(=O)(=O)c2ccc(C3=CCCCC3)cc2O[C@H]1CN(C)Cc1cccnc1 returned GASC1 inh 0.1 and IDH1 mut inh 23.4.
For C[C@H]1CN([C@@H](C)CO)C(=O)c2cccc(NC(=O)Nc3ccc(C(F)(F)F)cc3)c2O[C@@H]1CN(C)Cc1ccc(Cl)c(Cl)c1 the results were GASC1 inh -1.0, T cruzi growth-1 inconclusive, IDH1 mut inh 4.5, T cruzi growth-2 97.9*, T cruzi growth-3 106.0*, 3T3 cytotox 44.6* and 3T3 cytotox 2 105.4*.
O=C(Nc1ccc(Cl)cc1)N1C[C@@H]2[C@H](c3ccccc31)[C@H](CO)N2CC1CCCCC1 was read as GASC1 inh 0.3, T cruzi growth-1 117.8*, T cruzi growth-2 110.8*, T cruzi growth-3 31.5, 3T3 cytotox 14.8 and 3T3 cytotox 2 103.4*.
For C[C@H](CO)N1C[C@H](C)[C@@H](CN(C)Cc2ccc(C(F)(F)F)cc2)Oc2ccc(NS(=O)(=O)c3ccc(F)cc3)cc2C1=O the results were GASC1 inh -1.0 and T cruzi growth-1 80.3.
For C[C@H](CO)N1C[C@H](C)[C@H](CN(C)S(=O)(=O)c2cccc(C#N)c2)OCc2ccccc2-c2ccccc2C1=O the results were GASC1 inh -2.1, T cruzi growth-1 31.0 and IDH1 mut inh -1.8.
`O=C(CSC1CC(=O)N(c2ccc(Br)cc2)C1=O)Nc1ccc(Cl)c(Cl)c1` (stereo not given) gave IDH1 mut inh 18.4.
O=C(CCCCCC/C=C/c1ccc2c(c1)OCO2)N1CCCCC1 was read as IDH1 mut inh -0.3.
C[C@H](CO)N1C[C@H](C)[C@H](CN(C)C(=O)Nc2ccc3c(c2)OCO3)Oc2ncc(C#Cc3ccc(C(F)(F)F)cc3)cc2C1=O was read as GASC1 inh -0.9, T cruzi growth-1 inconclusive, IDH1 mut inh 1.9, T cruzi growth-2 100.3*, T cruzi growth-3 inconclusive, 3T3 cytotox 25.5 and 3T3 cytotox 2 106.0*.
For Cc1ccc(C(C)C)cc1OCC(O)Cn1c(C)nc2ccccc21 (stereo not given) the results were IDH1 mut inh 2.6.
`C[C@H]1CN([C@@H](C)CO)S(=O)(=O)c2ccc(C#Cc3cccc(F)c3)cc2O[C@@H]1CN(C)S(=O)(=O)c1ccccc1F` gave GASC1 inh -0.4, T cruzi growth-1 104.1*, IDH1 mut inh 0.4, T cruzi growth-2 103.9*, T cruzi growth-3 102.7*, 3T3 cytotox 23.0 and 3T3 cytotox 2 60.0*.
For CC(NS(=O)(=O)c1ccc(Cl)cc1)C(=O)Nc1ccccc1Sc1ccccc1 (stereo not given) the results were IDH1 mut inh 0.0.
O=C(C[C@H]1CC[C@@H]2[C@H](COC[C@@H](O)CN2Cc2ccc(Oc3ccccc3)cc2)O1)Nc1nccs1 was read as GASC1 inh 2.8 and T cruzi growth-1 72.8.
C[C@H](CO)N1C[C@H](C)[C@H](CN(C)C(=O)Nc2ccc3c(c2)OCO3)Oc2ncc(C#CC(C)(C)O)cc2C1=O was read as GASC1 inh 1.1, T cruzi growth-1 -60.9 and IDH1 mut inh 0.3.
Cc1sc(NC(=O)COc2ccc(Cl)cc2Cl)c(C(N)=O)c1C was read as IDH1 mut inh 0.7.
COc1cccc(NC(=O)N(C)C[C@@H]2Oc3ncc(C#Cc4ccccc4)cc3C(=O)N([C@H](C)CO)C[C@H]2C)c1 was read as T cruzi growth-1 121.4*, IDH1 mut inh -3.4, T cruzi growth-2 106.5*, T cruzi growth-3 111.3*, 3T3 cytotox 16.6 and 3T3 cytotox 2 27.6*.
`CC(C)NC(=O)N1CCCCN2[C@H](C1)[C@H](c1ccc(C#Cc3ccccc3F)cc1)[C@@H]2CO` gave GASC1 inh -1.4 and T cruzi growth-1 69.8.
`CN1c2ccc(-c3ccc(C#N)cc3)cc2[C@@H]2[C@@H](CCN2C(=O)c2cccc(F)c2)[C@H]1CO` gave GASC1 inh 1.3, T cruzi growth-1 inconclusive, T cruzi growth-2 109.6*, T cruzi growth-3 103.1*, 3T3 cytotox 25.0 and 3T3 cytotox 2 81.5*.
COC(=O)C[C@H]1C[C@@H]2c3cc(NC(=O)Nc4ccc(C(F)(F)F)cc4)ccc3O[C@@H]2[C@@H](CO)O1 was read as GASC1 inh -2.5, T cruzi growth-1 103.8*, IDH1 mut inh 2.4, T cruzi growth-2 108.3*, T cruzi growth-3 30.3, 3T3 cytotox 9.7 and 3T3 cytotox 2 25.3*.
For C[C@@H]1CN([C@@H](C)CO)S(=O)(=O)c2ccc(Br)cc2O[C@H]1CN(C)C(=O)Nc1ccc2c(c1)OCO2 the results were GASC1 inh -1.0.
For C[C@H](CO)N1C[C@H](C)[C@H](CN(C)S(=O)(=O)c2cccs2)OCCCC[C@H](C)Oc2ccc(NS(=O)(=O)c3ccc(Cl)cc3)cc2C1=O the results were GASC1 inh -1.0, T cruzi growth-1 104.3*, IDH1 mut inh 0.0, T cruzi growth-2 102.0*, T cruzi growth-3 83.9, 3T3 cytotox -9.0 and 3T3 cytotox 2 5.1.
For O=C(C[C@@H]1C[C@H]2c3cc(NC(=O)CC4CC4)ccc3O[C@H]2[C@H](CO)O1)NCc1cccnc1 the results were GASC1 inh -1.8, T cruzi growth-1 108.6*, IDH1 mut inh -0.1, T cruzi growth-2 88.3, T cruzi growth-3 -0.4, 3T3 cytotox 3.2 and 3T3 cytotox 2 7.5.
For C[C@@H]1CCCCO[C@H](CN(C)S(=O)(=O)c2cccs2)[C@H](C)CN([C@@H](C)CO)C(=O)c2cc(NS(=O)(=O)c3ccc(Cl)cc3)ccc2O1 the results were GASC1 inh 0.0, T cruzi growth-1 95.1*, IDH1 mut inh 0.0, T cruzi growth-2 102.2*, T cruzi growth-3 81.6, 3T3 cytotox -2.5 and 3T3 cytotox 2 13.8.
Screening CC(CCC1(C)C(C)CCC2(CO)C(CO)=CCCC21)CC(=O)O (stereo not given) returned IDH1 mut inh -0.5.
O=C(N/N=C/c1cccc(B(O)O)c1)c1ccccc1O was read as IDH1 mut inh 0.1.
`C[C@H]1CN([C@@H](C)CO)C(=O)c2cc(NC(=O)Nc3ccc(C(F)(F)F)cc3)ccc2O[C@H]1CN(C)Cc1ccc(-c2ccccc2)cc1` gave GASC1 inh -0.2, T cruzi growth-1 118.1*, IDH1 mut inh 0.2, T cruzi growth-2 106.4*, T cruzi growth-3 inconclusive, 3T3 cytotox 28.8 and 3T3 cytotox 2 103.9*.
